Source: PubChem BioAssay
Compounds with a hit are over-represented: about 0.19% of the library has one in this group of screens.
IDH1 R132H inh – blocks human IDH1 R132H reductase activity | 70,000 tested, 0.18% active | O75874 | diaphorase/resazurin fluorescence, 60 min | inhibition, % at 10 µM; in the data active = inhibition above about 34%;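 note: 0% = DMSO and 100% = no enzyme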
KDM4C inh – KDM4C (human) demethylase inhibition; 96,000 tested, 0.15% active; inhibition, % at 12.5 µM; Q9H3R0; AID 720574; GST-KDM4C 2-372, H3K9me3 peptide, LANCE TR-FRET;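 active = mean replicate inhibition above about 25%, with at least 55% of replicates also reaching it, limit read from the data, passing the limit was not always enough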
Target sequence (Q9H3R0 2-372 limits assumed): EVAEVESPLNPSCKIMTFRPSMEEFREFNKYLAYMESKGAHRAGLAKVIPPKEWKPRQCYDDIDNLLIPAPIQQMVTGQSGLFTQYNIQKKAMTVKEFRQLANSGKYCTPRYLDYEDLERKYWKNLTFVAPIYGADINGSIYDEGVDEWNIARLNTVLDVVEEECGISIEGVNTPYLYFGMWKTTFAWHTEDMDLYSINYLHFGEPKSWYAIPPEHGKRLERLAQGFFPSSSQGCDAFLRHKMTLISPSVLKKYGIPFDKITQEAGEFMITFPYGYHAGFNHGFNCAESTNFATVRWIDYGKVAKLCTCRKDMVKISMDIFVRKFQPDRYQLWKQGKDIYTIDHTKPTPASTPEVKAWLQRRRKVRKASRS
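System: N-terminal GST-fused human GASC-1 (KDM4C) fragment, residues 2-372; amount: enzyme final amount 10 nM; incubation: reaction 30 min RT, detection step 1 h RT; medium: HEPES buffer, pH 7.5, plus ascorbate; technique: LANCE TR-FRET, Eu antibody, ULight-streptavidin, EDTA, ex 340 nm, em 618/671 nm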
* hit, by the source's call; ! = not active in a repeat.

How did C[C@@H]1CN([C@@H](C)CO)C(=O)c2cc(C#Cc3ccccc3)cnc2O[C@H]1CN(C)CC1CCOCC1 do in these assays?
IDH1 R132H inh: 25; KDM4C inh: 35*

How did C[C@H](NC(=O)C[C@@H]1C[C@H]2c3cc(NC(=O)NC4CCCCC4)ccc3O[C@H]2[C@@H](CO)O1)c1ccccc1 do in these assays?
IDH1 R132H inh: 0; KDM4C inh: 32*

Results for CCCNC(=O)C[C@H]1C[C@H]2c3cc(NC(=O)CN(C)C)ccc3O[C@H]2[C@@H](CO)O1 ?
IDH1 R132H inh: -1; KDM4C inh: 0

How did CCCC#Cc1ccc2c(c1)O[C@H](CN(C)Cc1cncnc1)[C@@H](C)CN([C@@H](C)CO)S2(=O)=O do in these assays?
IDH1 R132H inh: 24; KDM4C inh: 39*

Results for COc1cccc(NC(=O)N[C@@H]2C=C[C@H](CC(=O)N3CCCCC3)O[C@@H]2CO)c1 ?
KDM4C inh: 1

How did C[C@@H]1CN([C@H](C)CO)C(=O)c2cc(N(C)C)ccc2O[C@H]1CN(C)C(=O)Nc1ccc(F)cc1 do in these assays?
IDH1 R132H inh: 2; KDM4C inh: 4

What do the screens show for `C[C@H](NC(=O)C[C@H]1C[C@H]2c3cc(NC(=O)NC4CCCCC4)ccc3O[C@H]2[C@@H](CO)O1)c1ccccc1`?
IDH1 R132H inh: 0; KDM4C inh: 1

What do the screens show for `O=C(CSC1=NCCN1)C1COc2ccccc2O1` (centres undefined)?
IDH1 R132H inh: 39*

What do the screens show for `O=C(O)C[C@@H]1C[C@H]2c3cc(NC(=O)Nc4ccc(C(F)(F)F)cc4)ccc3O[C@H]2[C@@H](CO)O1`?
IDH1 R132H inh: 0; KDM4C inh: -1

How did O=C(O)C[C@@H]1C[C@@H]2c3cc(NC(=O)CC4CC4)ccc3O[C@@H]2[C@H](CO)O1 do in these assays?
IDH1 R132H inh: -1; KDM4C inh: 1

What do the screens show for `COc1ccc(SCc2cc3c(F)c(F)c(F)c(F)c3o2)cc1`?
IDH1 R132H inh: -1

What do the screens show for `C[C@H]1CN([C@@H](C)CO)C(=O)c2cc(C#Cc3ccncc3)cnc2O[C@@H]1CN(C)Cc1ccncc1`?
IDH1 R132H inh: 37*; KDM4C inh: 1

How did COCC#Cc1ccc([C@@H]2[C@H](CO)N3C(=O)CN(C(=O)c4cccnc4)C[C@@H]23)cc1 do in these assays?
KDM4C inh: 2

What do the screens show for `C[C@H]1CN([C@@H](C)CO)S(=O)(=O)c2ccc(C#CC3CC3)cc2O[C@@H]1CN(C)C(=O)Cc1ccncc1`?
KDM4C inh: 1

What do the screens show for `O=C(O)CNC(=O)C1COc2ccccc2O1` (centres undefined)?
IDH1 R132H inh: 0

What do the screens show for `C[C@@H]1CN([C@H](C)CO)S(=O)(=O)c2ccc(C#CC3CC3)cc2O[C@H]1CN(C)Cc1cccnc1`?
IDH1 R132H inh: 60*; KDM4C inh: -1

What do the screens show for `Cc1noc(C)c1NC(=O)Nc1ccc2c(c1)C(=O)N([C@H](C)CO)C[C@H](C)[C@@H](CN(C)Cc1ccccc1)O2`?
IDH1 R132H inh: 1; KDM4C inh: 1

What do the screens show for `CN1C(=O)c2cc(NC(=O)Nc3ccccc3Cl)ccc2OC[C@@H]2O[C@@H](CC(=O)O)CC[C@@H]21`?
KDM4C inh: 0

Results for CCCC#Cc1ccc2c(c1)O[C@@H](CN(C)Cc1cncnc1)[C@@H](C)CN([C@H](C)CO)S2(=O)=O ?
IDH1 R132H inh: 1; KDM4C inh: 18

What do the screens show for `CN(C)c1ccc2c(c1)[C@H]1C[C@@H](CC(=O)NCc3ccccc3)O[C@@H](CO)[C@H]1O2`?
IDH1 R132H inh: -2; KDM4C inh: 40*

Results for COc1ccc(C#Cc2ccc3c(c2)[C@@H]2[C@@H](CCN2S(=O)(=O)c2ccccc2F)[C@@H](CO)N3C)cc1 ?
KDM4C inh: 48*

What do the screens show for `C[C@@H]1CCCCO[C@H](CN(C)S(C)(=O)=O)[C@@H](C)CN([C@H](C)CO)C(=O)c2cc(NS(=O)(=O)c3ccccc3)ccc2O1`?
IDH1 R132H inh: 0; KDM4C inh: 0

Results for COc1cccc(-c2cn(CC[C@@H]3CC[C@H](NC(=O)CC4CC4)[C@@H](CO)O3)nn2)c1 ?
IDH1 R132H inh: 7; KDM4C inh: 55*

What do the screens show for `COc1cccc(NC(=O)N[C@H]2CC[C@@H](CC(=O)N3CCOCC3)O[C@H]2CO)c1`?
IDH1 R132H inh: 0; KDM4C inh: 1

Results for CCC(=O)N1C[C@@H](O)COC[C@@H]2O[C@H](CC(=O)NCc3ccccc3Cl)CC[C@H]21 ?
KDM4C inh: 1

Results for Cc1ccc(S(=O)(=O)N(C)C[C@@H]2Oc3ncc(-c4ccncc4)cc3C(=O)N([C@@H](C)CO)C[C@H]2C)cc1 ?
IDH1 R132H inh: 2; KDM4C inh: 39*

Results for O=C(O)C[C@@H]1C[C@@H]2c3cc(NC(=O)CC4CC4)ccc3O[C@@H]2[C@@H](CO)O1 ?
IDH1 R132H inh: 60*; KDM4C inh: 38*

What do the screens show for `C[C@@H]1CN([C@H](C)CO)C(=O)Cc2cc(NS(=O)(=O)c3ccc(F)cc3)ccc2O[C@@H]1CN(C)C(=O)Nc1cccc2ccccc12`?
KDM4C inh: -1

How did COc1ccccc1C#Cc1cnc2c(c1)C(=O)N([C@@H](C)CO)C[C@@H](C)[C@@H](CN(C)C)O2 do in these assays?
IDH1 R132H inh: 0; KDM4C inh: -1

How did Nc1nnc(SCC(=O)Nc2cc(Cl)cc(Cl)c2)s1 do in these assays?
IDH1 R132H inh: 0

Results for C[C@H](CO)N1C[C@H](C)[C@H](CN(C)C(=O)c2cccnc2)Oc2cc(C#CC3CC3)ccc2S1(=O)=O ?
IDH1 R132H inh: 0; KDM4C inh: 2

How did Cc1noc(C)c1NC(=O)Nc1ccc2c(c1)C(=O)N([C@H](C)CO)C[C@H](C)[C@H](CN(C)CC1CC1)OCCCC[C@@H](C)O2 do in these assays?
KDM4C inh: 0

Results for O=S(=O)(N[C@@H]1CCCN(Cc2cccc(OCCO)c2)C1)c1cc(Cl)ccc1Cl ?
IDH1 R132H inh: 19

How did Cc1noc(C)c1S(=O)(=O)N(C)C[C@H]1Oc2ccc(NC(=O)CCCN(C)C)cc2C(=O)N([C@H](C)CO)C[C@@H]1C do in these assays?
KDM4C inh: 14

Results for C[C@H](CO)N1C[C@H](C)[C@@H](CN(C)S(=O)(=O)c2cn(C)cn2)Oc2ccc(NC(=O)CCC(F)(F)F)cc2CC1=O ?
IDH1 R132H inh: 10; KDM4C inh: 26*

What do the screens show for `O=C(O)C[C@@H]1C[C@@H]2c3cc(NC(=O)Nc4ccc(C(F)(F)F)cc4)ccc3O[C@@H]2[C@@H](CO)O1`?
IDH1 R132H inh: 50*; KDM4C inh: 34*

Results for C[C@@H]1CN([C@@H](C)CO)C(=O)Cc2cc(NC(=O)Cn3cnnn3)ccc2O[C@@H]1CN(C)Cc1ccc(C(F)(F)F)cc1 ?
IDH1 R132H inh: -2; KDM4C inh: 11
